Drawing on ChEMBL document CHEMBL1144656, “Synthesis and biological evaluation of nitric oxide-releasing derivatives of oleanolic acid as inhibitors of HepG2 cell apoptosis” (2007), this text covers Activity for 7 molecules.

The nature of test [1]: Production of nitric oxide by in vitro Griess assay. It counts as functional. Put shortly:
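NO release estimated as nitrite by Griess reaction in vitro: chromophore formed for 10 min at 30 °C, absorbance at 540 nm, reported as ng/ml.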

Test [2] concerns HepG2. Put plainly: Inhibition of anti-Fas induced apoptosis in human HepG2 cells at 1 nM by LDH assay. It counts as functional, cell-based. In a few lines: (§1)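 HepG2 cells, 10^4/well in triplicate, in phenol-red-free DMEM with 4% FCS and 2 µg/ml cycloheximide. Apoptosis induced with anti-Fas (CH-11 at 50 ng/ml or DX2 at 1.5 µg/ml) with or without test agent, 18 h at 37 °C, 5% CO2. Supernatant LDH activity read at O.D. 490/650. Untreated cells and 1% Triton X-100 served as 0% and 100% cytotoxicity references for % protection. Means of three independent experiments.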

The species named for test [3] is Homo sapiens. As to the kind of experiment: Protective effect on anti-Fas induced apoptosis in human Hep3b p53-/- cells 1 nM by LDH assay. The test is classed as functional, cell-based.
In test [4] the test system is HepG2. As to the kind of experiment: Protective effect on anti-Fas induced apoptosis in human HepG2 cells by LDH assay. It counts as functional. In a few lines: as §1
Test [5] is filed under the species Homo sapiens. As to the kind of experiment: Protective effect on anti-Fas induced apoptosis in human Hep3b p53-/- cells 0.1 uM by LDH assay. The test is classed as functional, cell-based.
Test [6] deals with HepG2. Put plainly: Inhibition of anti-Fas induced apoptosis in human HepG2 cells at 0.1 uM by LDH assay. The test is classed as functional, cell-based. Put shortly: as §1
Test [7] relates to HepG2. As to the kind of experiment: Inhibition of anti-Fas induced apoptosis in human HepG2 cells at 0.1 nM by LDH assay. It counts as functional, cell-based. Put shortly: as §1
The species entered for test [8] is Homo sapiens. As to the kind of experiment: Protective effect on anti-Fas induced apoptosis in human Hep3b p53-/- cells 0.1 nM by LDH assay. The test is classed as functional, cell-based.
In test [9] the test system is Rattus norvegicus. Put plainly: Inhibition of CCl4-induced liver damage in rat at 128 mg/kg, po. It counts as functional, organism-based. Also on record: dose 128 mg/kg.
The subject of test [10] is Rattus norvegicus. As to the kind of experiment: Inhibition of CCl4-induced hepatic fibrosis in rat at 128 mg/kg, po. The test is classed as functional, organism-based. Also on record: dose 128 mg/kg.
Test [11] deals with HepG2. Put plainly: Inhibition of anti-Fas induced apoptosis in human HepG2 cells at 10 nM by LDH assay. The test is classed as functional, cell-based. Put shortly: as §1
The species named for test [12] is Homo sapiens. As to the kind of experiment: Protective effect on anti-Fas induced apoptosis in human Hep3b p53-/- cells 10 nM by LDH assay. The test is classed as functional, cell-based.

The structures appear in SMILES notation. Active and inactive are the calls of the source. No cut-off for these calls is given here.

Molecule `COc1cc(C(=O)OCCCCO[N+](=O)[O-])ccc1OC(=O)[C@]12CCC(C)(C)C[C@H]1C1=CC[C@@H]3[C@@]4(C)CC[C@H](OC(=O)C(F)(F)F)C(C)(C)[C@@H]4CC[C@@]3(C)[C@]1(C)CC2` came in with an Activity in test [1] of 28 ng/mL.
In the case of `COc1cc(/C=C/C(=O)OCCCCO[N+](=O)[O-])ccc1OC(=O)[C@]12CCC(C)(C)C[C@H]1C1=CC[C@@H]3[C@@]4(C)CC[C@H](OC(=O)C(F)(F)F)C(C)(C)[C@@H]4CC[C@@]3(C)[C@]1(C)CC2`, the outcome in the test with HepG2 [2] and in the test listed under Homo sapiens [3] was Active. This molecule came in with an Activity in test [1] of 12 ng/mL.
For the molecule `COc1cc(/C=C/C(=O)OCCCCO[N+](=O)[O-])ccc1OC(=O)CC[C@@H](C)[C@H]1CC[C@H]2[C@H]3C(CC[C@]12C)[C@@]1(C)CC[C@@H](O)C[C@H]1C[C@@H]3O` (stereo partly drawn), the Activity in the test with HepG2 [4] was 33.4%.
As for `COc1cc(/C=C/C(=O)OCCCCCCO[N+](=O)[O-])ccc1OC(=O)[C@]12CCC(C)(C)C[C@H]1C1=CC[C@@H]3[C@@]4(C)CC[C@H](OC(=O)C(F)(F)F)C(C)(C)[C@@H]4CC[C@@]3(C)[C@]1(C)CC2`, the result in the test filed under Homo sapiens [5] and with HepG2 [6] was Active. Further, the Activity in test [1] worked out at 21 ng/mL.
`CC1(C)CC[C@]2(C(=O)Oc3ccc(/C=C/C(=O)OCCCCO[N+](=O)[O-])cc3)CC[C@]3(C)C(=CC[C@@H]4[C@@]5(C)CC[C@H](OC(=O)C(F)(F)F)C(C)(C)[C@@H]5CC[C@]43C)[C@@H]2C1`: the result in the test filed under Homo sapiens [5] was Active. In [1], the Activity worked out at 20 ng/mL.
Turning to `COc1cc(/C=C/C(=O)OCCCO[N+](=O)[O-])ccc1OC(=O)[C@]12CCC(C)(C)C[C@H]1C1=CC[C@@H]3[C@@]4(C)CC[C@H](OC(=O)C(F)(F)F)C(C)(C)[C@@H]4CC[C@@]3(C)[C@]1(C)CC2`, the outcome with HepG2 [7], in the test filed under Homo sapiens [8], in the test with Rattus norvegicus [9] and in the test on Rattus norvegicus [10] was Active. This molecule yielded an Activity in test [1] of 12 ng/mL.
Turning to `CC1(C)CC[C@]2(C(=O)Oc3ccc(/C=C/C(=O)OCCCO[N+](=O)[O-])cc3)CC[C@]3(C)C(=CC[C@@H]4[C@@]5(C)CC[C@H](OC(=O)C(F)(F)F)C(C)(C)[C@@H]5CC[C@]43C)[C@@H]2C1`, the outcome in the test on HepG2 [11] and in the test listed under Homo sapiens [12] was Active. In addition, the Activity in [1] was 18 ng/mL.
